# Reference: ChEMBL document CHEMBL4382256, “Design and Synthesis of Marine Phidianidine Derivatives as Potential Immunosuppressive Agents” (J Med Chem, 2018)
# Activity calls are given as the source filed them. No cut-off for these calls is given here.
# Tests used:
# [1] = Cytotoxicity against BALB/c mouse splenocytes after 48 hrs by CCK-8 assay; assay type: cell-based, Splenocyte
# Method in brief: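 Fresh female BALB/c splenocytes (1×10^6 cells), RBC-depleted with ammonium chloride, cultured in triplicate in RPMI 1640/10% FBS with penicillin/streptomycin at 37 °C, 5% CO2 for 48 h with or without compound (DMSO stock diluted in medium). CCK-8 added, 6-8 h further incubation, absorbance 450 nm (570 nm calibration). CC50 from log(inhibitor) vs normalized response non-linear fit.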
# [2] = tested on: Splenocyte; assay: (§1) Immunosuppressive activity in BALB/c mouse splenocytes assessed as inhibition of LPS-stimulated B-cell proliferation by measuring [3H]-thymidine uptake preincubated for 48 hrs followed by LPS stimulation and [3H]-thymidine addition for 8 hrs measured after 48 hrs by beta-scintillation counting analysis; assay type: functional, cell-based
# Method in brief: (§2)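 Female BALB/c splenocytes (5×10^5 cells), triplicate, with or without compound, stimulated with Con A 5 μg/ml (T cells) or LPS (E. coli 055:B5) 10 μg/ml (B cells). Culture 48 h at 37 °C, 5% CO2. Pulsed 8 h with 0.5 μCi/well [3H]thymidine, harvested to glass fiber filters, beta scintillation counted. IC50 from log(inhibitor) vs normalized response non-linear fit.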
# [3] = tested on: Splenocyte; assay: as §1, with “concanavalin A stimulated T-cell” for “LPS-stimulated B-cell”, “concanavalin A” for “LPS”; assay type: functional, cell-based; method in brief: as §2
# [4] = tested on: Splenocyte; assay: as §1, with “concanavalin A stimulated T-cell” for “LPS-stimulated B-cell”, “uptake at 50 uM” for “uptake”, “concanavalin A” for “LPS”; assay type: functional, cell-based
# Method in brief: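 Female BALB/c splenocytes (5×10^5 cells), triplicate, compound at 50 μM, Con A 5 μg/ml stimulation, 48 h at 37 °C, 5% CO2. Pulsed 8 h with 0.5 μCi/well [3H]thymidine, harvested to glass fiber filters, counted by beta scintillation.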
# [5] = Immunosuppressive activity in BALB/c mouse CD4-positive T cells assessed as anti-CD3/CD28 stimulated CD25 expression at 1 uM by phycoerythrin staining-based flow cytometric analysis (reference value: 52.5%); assay type: functional
# Method in brief: (§3)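 Purified splenic CD4+ T cells stimulated with anti-CD3 (5 μg/ml) plus anti-CD28 (2 μg/ml) with or without compound at 10, 3 or 1 μM. Cells washed in PBS, stained with fixable viability dye eFluor 780 for 30 min at 4 °C, Fc-blocked with anti-CD16/CD32, stained with PE-CD25. CD25+ percentage read by flow cytometry.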
# [6] = organism: Mus musculus; assay: Immunosuppressive activity in BALB/c mouse CD19-positive B cells assessed as decrease in anti-IgM/CD40 stimulated IL-6 levels at 1 to 10 uM after 24 hrs by ELISA; assay type: functional
# Method in brief: (§4)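 Purified splenic CD19+ B cells (negative selection, >98% pure) stimulated with F(ab')2 anti-IgM (10 μg/ml) plus anti-CD40 (1 μg/ml), with or without compound at 10, 3 and 1 μM, 24 h. Supernatant IL-6 and IL-10 measured by mouse ELISA kits.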
# [7] = organism: Mus musculus; assay: Immunosuppressive activity in BALB/c mouse CD4-positive T cells assessed as decrease in anti-CD3/CD28 stimulated IL-2 production at 1 to 10 uM after 24 hrs by ELISA; assay type: functional
# Method in brief: (§5)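 Purified splenic CD4+ T cells (negative selection, >98% pure) stimulated with anti-CD3 (5 μg/ml) plus anti-CD28 (2 μg/ml), with or without compound at 10, 3 and 1 μM, for 24 h. Supernatant IL-2 and IFN-γ measured by mouse ELISA kits.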
# [8] = Immunosuppressive activity in BALB/c mouse CD19-positive B cells assessed as inhibition of anti-IgM/CD40 -induced decrease in IgD expression by measuring mean fluorescence intensity at 10 uM by allophycocyanin staining-based flow cytometric analysis (reference value: 5084); assay type: functional
# [9] = Immunosuppressive activity in BALB/c mouse CD4-positive T cells assessed as anti-CD3/CD28 stimulated CD25 expression at 10 uM by phycoerythrin staining-based flow cytometric analysis (reference value: 52.5%); assay type: functional; method in brief: as §3
# [10] = organism: Mus musculus; assay: Immunosuppressive activity in BALB/c mouse CD4-positive T cells assessed as decrease in anti-CD3/CD28 stimulated IFN-gamma production at 1 to 10 uM after 24 hrs by ELISA; assay type: functional; method in brief: as §5
# [11] = Immunosuppressive activity in BALB/c mouse CD19-positive B cells assessed as inhibition of anti-IgM/CD40 -induced decrease in IgD expression by measuring mean fluorescence intensity at 3 uM by allophycocyanin staining-based flow cytometric analysis (reference value: 5084); assay type: functional
# [12] = organism: Mus musculus; assay: Immunosuppressive activity in BALB/c mouse CD19-positive B cells assessed as increase in anti-IgM/CD40 stimulated IL-10 levels at 1 to 10 uM after 24 hrs by ELISA; assay type: functional; method in brief: as §4
# [13] = organism: Mus musculus; assay: Immunosuppressive activity in BALB/c mouse CD4-positive T cells assessed as inhibition of anti-CD3/CD28 stimulated cell proliferation at 1 to 10 uM after 48 hrs by [3H]-thymidine uptake assay; assay type: functional
# Method in brief: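 CD4+ T cells isolated from BALB/c spleen by immunomagnetic negative selection (purity >98%). 4×10^5 cells/well on plate-coated anti-CD3 (5 μg/ml) plus anti-CD28 (2 μg/ml), with or without compound at 10, 3 and 1 μM, for 48 h. Proliferation read by 0.5 μCi/well [3H]thymidine pulse.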
# [14] = organism: Mus musculus; assay: Immunosuppressive activity in BALB/c mouse CD19-positive B cells assessed as inhibition of anti-IgM/CD40 stimulated cell proliferation at 1 to 10 uM after 48 hrs by [3H]-thymidine uptake assay; assay type: functional
# Method in brief: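 CD19+ B cells purified from BALB/c spleen by negative selection (purity >98%). Stimulated with F(ab')2 anti-mouse IgM (10 μg/ml) plus hamster anti-mouse CD40 (1 μg/ml), with or without compound at 10, 3 and 1 μM, 48 h. Proliferation by 0.5 μCi/well [3H]thymidine pulse.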
# [15] = Immunosuppressive activity in BALB/c mouse CD19-positive B cells assessed as inhibition of anti-IgM/CD40 -induced decrease in IgD expression by measuring mean fluorescence intensity at 1 uM by allophycocyanin staining-based flow cytometric analysis (reference value: 5084); assay type: functional
# [16] = Immunosuppressive activity in BALB/c mouse CD4-positive T cells assessed as anti-CD3/CD28 stimulated CD25 expression at 3 uM by phycoerythrin staining-based flow cytometric analysis (reference value: 52.5%); assay type: functional; method in brief: as §3
SMILES,CC50 at 48 h [1] [µM],IC50 [2] [µM],IC50 [3] [µM],other results
Clc1ccc(-c2noc(Cc3c[nH]c4ccccc34)n2)cc1,42.8,> 50,22.6,
COc1cc(-c2noc(C34CCC(NC(=O)OC(C)(C)C)(CC3)CC4)n2)cc(OC)c1OC,12.7,3.6,2.5,
COc1cc(C(=O)O/N=C(\N)Cc2c[nH]c3ccccc23)cc(OC)c1OC,10.1,6.8,11.9,
c1ccc(-c2noc(Cc3c[nH]c4ccccc34)n2)cc1,> 50,> 50,> 50,
COc1cc(-c2noc(-c3ccc(NC(=O)OC(C)(C)C)cc3)n2)cc(OC)c1OC,9.2,2.2,1.6,
CCCCc1ccc(-c2nc(Cc3c[nH]c4ccccc34)no2)cc1,8.2,9.8,11.2,
N=C(N)NCCCCNc1noc(Cc2c[nH]c3ccccc23)n1,,,,inhibition [4]: inactive
N=C(N)NCCNc1noc(Cc2c[nH]c3ccccc23)n1,,,,inhibition [4]: inactive
CCc1ccc(-c2noc(Cc3c[nH]c4ccccc34)n2)cc1,24.4,13.9,7.5,
COc1cc(-c2noc(-c3cccc(N)c3)n2)cc(OC)c1OC,8.2,5.5,7,
COc1cc(/C(N)=N/OC(=O)Cc2c[nH]c3ccccc23)cc(OC)c1OC,37.3,10.4,19.5,
Fc1ccc(-c2noc(Cc3c[nH]c4ccccc34)n2)cc1,13.6,13.6,5.4,
COc1cc(-c2noc(-c3ccccc3)n2)cc(OC)c1OC,> 50,> 50,> 50,
COc1cc(-c2noc(Cc3c[nH]c4ccccc34)n2)cc(OC)c1OC,> 50,2.8,> 50,
COc1cccc(-c2nc(Cc3c[nH]c4ccccc34)no2)c1,18.4,11.1,18.5,
COc1cc(-c2noc(C3CC4(C3)CC(F)(F)C4)n2)cc(OC)c1OC,28.5,5.6,5.2,
COc1ccccc1-c1nc(Cc2c[nH]c3ccccc23)no1,42.2,11.1,16.7,
CCc1ccc(-c2nc(-c3cc(OC)c(OC)c(OC)c3)no2)cc1,31.3,> 50,> 50,

SMILES,CC50 at 48 h [1] [µM],IC50 [2] [µM],IC50 [3] [µM],other results
CCCCCCc1ccc(-c2nc(-c3cc(OC)c(OC)c(OC)c3)no2)cc1,25,22.9,23.8,
COc1cc(-c2noc(C34CC5CC(CC(C5)C3)C4)n2)cc(OC)c1OC,26.5,18.8,2.7,
Fc1ccccc1-c1nc(Cc2c[nH]c3ccccc23)no1,> 50,> 50,> 50,
Fc1ccc(-c2nc(Cc3c[nH]c4ccccc34)no2)c(C(F)(F)F)c1,40.6,9.7,15.7,
COc1ccc(Br)c(-c2nc(Cc3c[nH]c4ccccc34)no2)c1,33.6,6.9,13.3,
COc1cc(OC)cc(-c2nc(Cc3c[nH]c4ccccc34)no2)c1,> 50,13.9,> 50,
COc1ccc(-c2nc(Cc3c[nH]c4ccccc34)no2)cc1,> 50,> 50,> 50,
COc1cc(-c2noc(C34CCC(N)(CC3)CC4)n2)cc(OC)c1OC,25.8,4.1,4.8,
COc1cc(-c2nc(Cc3c[nH]c4ccccc34)no2)cc(OC)c1OC,> 50,3.1,11,Activity [5]: 50.3%; Activity [6]: Active; Activity [7]: Active; Flu intensity [8]: 6814; Activity [9]: 22%; Activity [10]: Active; Flu intensity [11]: 6134; Activity [12]: Active; inhibition [13]: Active; Activity [14]: Active; Flu intensity [15]: 5640; Activity [16]: 48.6%
CCCCc1ccc(-c2nc(-c3cc(OC)c(OC)c(OC)c3)no2)cc1,21.2,36.2,> 50,
O=[N+]([O-])c1ccc(-c2noc(Cc3c[nH]c4ccccc34)n2)cc1,> 50,> 50,> 50,
COc1ccc(-c2nc(Cc3c[nH]c4ccccc34)no2)c(OC)c1,9.3,4.7,8.6,
COc1cc(-c2noc(-c3ccc(N)cc3)n2)cc(OC)c1OC,> 50,1.7,0.8,Activity [5]: 52.2%; Activity [6]: Active; Activity [7]: Active; Flu intensity [8]: 6995; Activity [9]: 19%; Activity [10]: Active; Flu intensity [11]: 6866; Activity [12]: Active; inhibition [13]: Active; Activity [14]: Active; Flu intensity [15]: 5281; Activity [16]: 38.3%
COc1ccc(OC)c(-c2nc(Cc3c[nH]c4ccccc34)no2)c1,> 50,8.4,> 50,
N=C(N)NCCCCCNc1noc(Cc2c[nH]c3ccccc23)n1,,,,inhibition [4]: inactive
CCCCc1nc(Cc2c[nH]c3ccccc23)no1,> 50,> 50,> 50,
COc1cc(-c2noc(-c3cc(OC)c(OC)c(OC)c3)n2)cc(OC)c1OC,> 50,> 50,5.5,
